From ChEMBL document CHEMBL1149311, “Synthesis and antitumor activity of methyltriazene prodrugs simultaneously releasing DNA-methylating agents and the antiresistance drug O(6)-benzylguanine” (J Med Chem, 2004)

How the values were obtained:
OVCAR-4 = test: Antitumor activity against human OVCAR4 cells; assay type: functional
In short: (§1)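 Tested in the NCI in vitro disease-oriented human tumor cell screen. The endpoints are IC50 (molar concentration giving 50% growth inhibition), TGI (total growth inhibition) and LC50 (50% net cell death). The maximal concentration tested was 100 μM. Subpanel values are means of several individual cell lines.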

NCI = test: Antitumor activity against NCI human melanoma cell line panel; assay type: functional, cell-based; in short: as §1
DU-145 = test: Antitumor activity against human DU145 cells; assay type: functional; in short: as §1
SK-MEL-5 = test: Antitumor activity against human SK-MEL-5 cells; assay type: functional; in short: as §1
EKVX = test: Antitumor activity against human EKVX cells; assay type: functional; in short: as §1
UACC-257 = test: Antitumor activity against human UACC257 cells; assay type: functional
In short: (§2)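 NCI in vitro disease-oriented tumour cell line screen. Read-outs are IC50 (molar concentration giving 50% growth inhibition), TGI (molar concentration giving total inhibition of net growth) and LC50 (molar concentration giving 50% net cell death). The maximal concentration tested was 100 μM.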

SK-MEL-2 = test: Antitumor activity against human SK-MEL-2 cells; assay type: functional; in short: as §1
NCI-H460 = test: Antitumor activity against human NCI-H460 cells; assay type: functional; in short: as §1
U-251 = test: Antitumor activity against human U251 cells; assay type: functional; in short: as §2
KM12 = test: Antitumor activity against human KM12 cells; assay type: functional; in short: as §1
Hs-578T = test: Antitumor activity against human HS578T cells; assay type: functional; in short: as §1
UACC-62 = test: Antitumor activity against human UACC62 cells; assay type: functional; in short: as §2
SF-539 = test: Antitumor activity against human SF539 cells; assay type: functional; in short: as §1
A549 = test: Antitumor activity against human A549 cells; assay type: functional; in short: as §1
SK-OV-3 = test: Antitumor activity against human SKOV3 cells; assay type: functional; in short: as §1
SNB-19 = test: Antitumor activity against human SNB19 cells; assay type: functional; in short: as §1
NCI-H322M = test: Antitumor activity against human NCI-H322M cells; assay type: functional; in short: as §1
SNB-75 = test: Antitumor activity against human SNB75 cells; assay type: functional; in short: as §2
IGROV-1 = test: Antitumor activity against human IGROV1 cells; assay type: functional; in short: as §1
RPMI-8226 = test: Antitumor activity against human RPMI8226 cells; assay type: functional; in short: as §1
[1] = read-out: Log LC50 (the source's name) (converted)

## CN(/N=N/c1nc(OCc2ccccc2)c2nc[nH]c2n1)C(=O)N(C)/N=N/c1nc(OCc2ccccc2)c2nc[nH]c2n1
OVCAR-4
  GI50: > 100 µM
OVCAR-4; [1]
  CC50: > 100 µM
OVCAR-4; read-out: Log TGI (converted)
  TGI: > 100 µM
NCI
  IC50: 47 µM
  TGI: 93 µM
DU-145
  GI50: 38.9 µM
DU-145; [1]
  CC50: > 100 µM
DU-145; read-out: Log TGI (converted)
  TGI: > 100 µM
SK-MEL-5
  GI50: 20.9 µM
SK-MEL-5; [1]
  CC50: > 100 µM
SK-MEL-5; read-out: Log TGI (converted)
  TGI: 61.7 µM
EKVX
  GI50: 38 µM
EKVX; [1]
  CC50: > 100 µM
EKVX; read-out: Log TGI (converted)
  TGI: > 100 µM
UACC-257
  GI50: 55 µM
UACC-257; [1]
  CC50: > 100 µM
UACC-257; read-out: Log TGI (converted)
  TGI: > 100 µM
SK-MEL-2
  GI50: 64.6 µM
SK-MEL-2; [1]
  CC50: > 100 µM
SK-MEL-2; read-out: Log TGI (converted)
  TGI: > 100 µM
NCI-H460
  GI50: 26.3 µM
NCI-H460; [1]
  CC50: > 100 µM
NCI-H460; read-out: Log TGI (converted)
  TGI: > 100 µM
U-251
  GI50: 50.1 µM
U-251; [1]
  CC50: > 100 µM
U-251; read-out: Log TGI (converted)
  TGI: > 100 µM
KM12
  GI50: 85.1 µM
KM12; [1]
  CC50: > 100 µM
KM12; read-out: Log TGI (converted)
  TGI: > 100 µM
Hs-578T
  pKP: >4
Hs-578T; Homo sapiens, Hs-578T
  GI50: 25.1 µM
Hs-578T; Homo sapiens, Hs-578T, read-out: Log LC50 (the source's name) (converted)
  CC50: > 100 µM
Hs-578T; Homo sapiens, Hs-578T, read-out: Log TGI (converted)
  TGI: 85.1 µM
UACC-62
  GI50: 30.9 µM
UACC-62; [1]
  CC50: > 100 µM
UACC-62; read-out: Log TGI (converted)
  TGI: > 100 µM
SF-539
  GI50: 38 µM
SF-539; [1]
  CC50: > 100 µM
SF-539; read-out: Log TGI (converted)
  TGI: > 100 µM
A549; [1]
  CC50: > 100 µM
A549; read-out: Log TGI (converted)
  TGI: > 100 µM
SK-OV-3
  GI50: 41.7 µM
SK-OV-3; [1]
  CC50: > 100 µM
SK-OV-3; read-out: Log TGI (converted)
  TGI: > 100 µM
SNB-19
  GI50: > 100 µM
  LC50: > 100 µM
SNB-19; read-out: Log TGI (converted)
  TGI: > 100 µM
NCI-H322M
  GI50: 41.7 µM
NCI-H322M; [1]
  CC50: > 100 µM
NCI-H322M; read-out: Log TGI (converted)
  TGI: > 100 µM
SNB-75
  GI50: > 100 µM
SNB-75; [1]
  CC50: > 100 µM
SNB-75; read-out: Log TGI (converted)
  TGI: > 100 µM
IGROV-1
  GI50: 34.7 µM
IGROV-1; [1]
  CC50: > 100 µM
IGROV-1; read-out: Log TGI (converted)
  TGI: > 100 µM
RPMI-8226
  GI50: 38 µM
RPMI-8226; [1]
  CC50: > 100 µM
RPMI-8226; read-out: Log TGI (converted)
  TGI: > 100 µM
